The values that follow come from article PMC11601626 (bioRxiv, 2024).

The subject of assay [1] is HCT116 cells. Briefly: Live-cell imaging growth analysis. Format: cell-based, human. To be noted: ∆PHRF1 HCT116 cells, complemented; no zeocin; Incucyte, one week; n = 3. In a few lines:
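Control+EV, ∆PHRF1+EV and WT- or P221L-complemented ∆PHRF1 lines were grown in McCoy's 5A with 10% FBS and penicillin/streptomycin at 37°C, 5% CO₂. They were harvested near 70% confluence and seeded at 1,000 cells/well in biological triplicate. Imaging began immediately: every 4 h for one week, 10X objective, four fields per well. Confluence was scored as percentage of area occupied by cells.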

For assay [2], the system named is HCT116 cells. Briefly: Colony formation assay under zeocin. Format: cell-based, human. To be noted: ∆PHRF1 HCT116 cells, complemented; effect greater with WT than P221L. In a few lines:
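Cells were Control+EV, ∆PHRF1+EV, and ∆PHRF1 complemented with 3XFlag-PHRF1 WT or P221L. They were harvested near 70% confluence and seeded at 500 cells/well in biological triplicate, then left to adhere overnight at 37°C. Medium was replaced with zeocin at 0, 0.375, 0.75 and 1.5 µg/mL for 9 days undisturbed. Cells were fixed in 4% formaldehyde and stained with 0.5% crystal violet; growth area was measured per imaged well.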

In assay [3] the test system is HeLa cells (control and ∆PHRF1). Briefly: Zeocin DNA damage recovery assay, γH2A.X intensity/nucleus, HeLa. To be noted: qGAM; 50 μg/mL zeocin 30 minutes, washout 0-26 h; p-value 4.79x10-5 (Wald). Format: cell-based, human.
For assay [4], the target named is unmodified biotinylated nucleosome (EpiCypher) (human) (UniProt P68431). Kind of assay: BLI.
Assay [5] concerns H3 (1–20)-FAM. Briefly: Histone peptide fluorescence polarization. Format: binding. To be noted: protein 50 to 0.0061 μM, pH 8.0, KD n.d. In general terms: In fluorescence polarisation assays a small probe gives low polarisation when free and higher when bound to something large.
In assay [6] the test system is biotinylated unmodified nucleosomes. Kind of assay: Biolayer interferometry. The class given is binding. To be noted: BLI; protein 25 to 1.625 μM; pH 7.0; 37°C; KD n.d.
The test system of assay [7] is GST-PHRF1^RP(P221L). Kind of assay: Histone peptide microarray with GST-PHRF1^RP. The class given is binding, human. To be noted: over 300 differentially-modified histone peptides.
The test system of assay [8] is differentially modified biotinylated nucleosomes. Kind of assay: Nucleosome pulldown assay. The class given is binding. To be noted: 2.5 pmol protein, 12.5 pmol nucleosomes, pH 7.5, 4°C overnight. In a few lines:
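Binding buffer: 50 mM Tris-HCl pH 7.5, 150 mM NaCl, 0.5% BSA, 0.1% NP-40, 10% glycerol. GST-PHRF1 RP, PHD or RP(P221L) was mixed with the modified biotinylated nucleosomes. Beads were washed three times in binding buffer, 5 min each at 4°C with rotation, then taken up in SDS loading dye. Immunoblots used anti-GST for PHRF1 and anti-H3 for nucleosome presence.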

The test system is the same in assay [9]. Briefly: dCypher nucleosome alphascreen binding assay. To be noted: GST-PHRF1^RP 3 nM, nucleosomes 10 nM, duplicate.

“3XFlag-PHRF1^P221L: 3XFlag-tagged PHRF1 P221L mutant expressed by lentivirus in HCT116 ∆PHRF1 cells”: the “rescue of growth under normal conditions, in words” value in [1] was “partially rescuing the growth phenotype”. Besides, the “rescue of colony growth at 0.375 μg/mL zeocin, in words” value in assay [2] is listed as “partial rescue of growth”.
The matching figures for “3XFlag-PHRF1^WT: N-terminally 3XFlag-tagged PHRF1 expressed by lentivirus in HCT116 ∆PHRF1 cells”: “largely rescued the growth defects” and “partial rescue of growth”.
As to `Cc1c(N)nc([C@H](CC(N)=O)NC[C@H](N)C(N)=O)nc1C(=O)N[C@H](C(=O)N[C@H](C)[C@@H](O)[C@H](C)C(=O)N[C@H](C(=O)NCCC1=N[C@@H](c2nc(C(=O)NCCCCN=C(N)N)cs2)CS1)[C@@H](C)O)[C@@H](O[C@@H]1O[C@@H](CO)[C@@H](O)[C@H](O)[C@@H]1O[C@H]1O[C@H](CO)[C@@H](O)[C@H](OC(N)=O)[C@@H]1O)c1cnc[nH]1` [zeocin, phleomycin D1], the “Parametric Coefficient, γH2A.X intensity/nucleus, ∆PHRF1 vs Control” value in assay [3] was −345.25.
As usually defined, the Kd is the concentration at which binding is half-saturated. A high value points to weaker binding. In the case of “GST-PHRF1^RP (RING-PHD region of PHRF1, residues 107-232) (from UniProt Q9P1Y6 107-232) (domain or fragment)”, the Kd in assay [4] came to 1.01 µM.

B1: GST-PHRF1^RP(P221L): GST-PHRF1^RP with P221 mutated to leucine (protein)
chain: SCPICLNAFRDQAVGTPENCAHYFCLDCIVEWSKNANSCPVDRTLFKCICIRAQFGGKILRKIPVENTKASEEEEDPTFCEVCGRSDREDRLLLCDGCDAGYHMECLDPPLQEVLVDEWFCPECAA
modifications: left off: GST, end not stated, kept
As to B1, the “binding to H3 1–20(FAM), in words” value in assay [5] is “little to no observable binding”. The “binding to nucleosomes, in words” value in assay [6] is “no detectable binding to nucleosomes”. Moreover, the “binding to histone peptides, in words” value in [7] is given as “virtually no binding to any histone peptide on the microarray”. The “nucleosome interaction of P221L mutant, in words” value in assay [8] was “abolished all nucleosome interaction”.

B2: GST-PHRF1^RP: GST-tagged PHRF1 RING-PHD region, residues 107–232 of PHRF1 (protein)
chain: SCPICLNAFRDQAVGTPENCAHYFCLDCIVEWSKNANSCPVDRTLFKCICIRAQFGGKILRKIPVENTKASEEEEDPTFCEVCGRSDREDRLLLCDGCDAGYHMECLDPPLQEVPVDEWFCPECAA
modifications: left off: GST, end not stated, kept
Regarding B2, in assay [9], the “nucleosome binding, H3K9me3 versus unmodified, in words” value is on record as “heightened binding”.
